Test results from ChEMBL document CHEMBL3580599, “Synthesis and Biological Evaluation of Novel Homoisoflavonoids for Retinal Neovascularization” (J Med Chem, 2015).

Tests used:
[1] = Growth inhibition of human HUVEC cells assessed as reduction in cell number after 48 hrs by alamarBlue based fluorescence assay
Summary of the method: (§1)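 Cells (2,500 per well in growth medium) were allowed 24 h, then exposed 48 h to compound over 0.5 nM–500 μM. alamarBlue was added and fluorescence read 4 h later (ex 560/em 590 nm). Dose-response curves were fitted relative to DMSO control; compounds not reducing cell number ≥50% at the top concentration were reported as GI50 >100 μM.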

Y79 = experiment: Growth inhibition of human Y79 cells assessed as reduction in cell number after 48 hrs by alamarBlue based fluorescence assay; type: functional; conditions: Y79, 48 h; summary of the method: as §1
[2] = Growth inhibition of human 92-1 cells assessed as reduction in cell number after 48 hrs by alamarBlue based fluorescence assay; type: functional; summary of the method: as §1
[3] = Growth inhibition of human HREC cells assessed as reduction in cell number after 48 hrs by alamarBlue based fluorescence assay; type: functional; summary of the method: as §1

Compound	GI50 at 48 h [1]	GI50 (Y79)	GI50 [2]	GI50 [3]
COc1ccc(CC2COc3cc(O)c(OC)c(O)c3C2=O)cc1O (configuration not stated)	0.38 µM	9.8 µM	48 µM	0.22 µM
COc1ccc(CC2COc3cc(OC)c(OC)c(OC)c3C2=O)cc1N (configuration not stated)	0.51 µM	> 100 µM	> 100 µM	1.1 µM
COc1cc2c(c(OC)c1OC)C(=O)C(Cc1ccccc1)CO2 (configuration not stated)	> 100 µM	> 100 µM	> 100 µM	> 100 µM
COc1ccc(CC2COc3cc(OC)c(O)c(O)c3C2=O)cc1O (configuration not stated)	18 µM	> 100 µM	10 µM	45 µM
COc1cc2c(c(OC)c1OC)C(=O)/C(=C/c1ccc(O)c(O)c1)CO2	5 µM	4 µM	9.5 µM	7.6 µM
COc1ccc(CC2COc3cc(OC)c(OC)c(OC)c3C2=O)cc1OC(=O)[C@H](CCc1ccccc1)NC(=O)OC(C)(C)C (some centres not stated)	> 100 µM	> 100 µM	> 100 µM	0.17 µM
COc1ccc(CC2COc3cc(OC)c(OC)c(OC)c3C2=O)cc1NC(=O)[C@H](Cc1ccccc1)NC(=O)OC(C)(C)C (some centres not stated)	8.6 µM	4.7 µM	3.1 µM	22 µM
CCCCNC(=O)N[C@@H](Cc1ccccc1)C(=O)Oc1cc(CC2COc3cc(OC)c(OC)c(OC)c3C2=O)ccc1OC (some centres not stated)	> 100 µM	64 µM	> 100 µM	1.4 µM
C=CCOc1ccc(C[C@H](NC(=O)OC(C)(C)C)C(=O)Nc2cc(CC3COc4cc(OC)c(OC)c(OC)c4C3=O)ccc2OC)cc1 (some centres not stated)	4.5 µM	2.5 µM	1.9 µM	13 µM
COc1cc(/C=C2\COc3cc(OC)c(OC)c(OC)c3C2=O)ccc1OCc1ccccc1	52 µM	14 µM	68 µM	35 µM
COc1ccc(CC2COc3cc(OC)c(OC)c(OC)c3C2=O)cc1NC(=O)[C@H](Cc1ccc(OCc2ccccc2)cc1)NC(=O)OC(C)(C)C (some centres not stated)	> 100 µM	0.39 µM	> 100 µM	> 100 µM
COc1ccc(/C=C2\COc3cc(OC)c(OC)c(OC)c3C2=O)cc1[N+](=O)[O-]	15 µM	2.2 µM	12 µM	4.8 µM
COc1cc(OC)c2c(c1)OC/C(=C\c1ccc(OC)c(O)c1)C2=O	15 µM	14 µM	> 100 µM	42 µM
COc1cc(OC)c2c(c1)OCC(Cc1ccc(OC)c(O)c1)C2=O (configuration not stated)	2.5 µM	4.2 µM	> 100 µM	1.6 µM
COc1ccc(CC2COc3cc(OC)c(OC)c(OC)c3C2=O)cc1C(=O)O (configuration not stated)	92 µM	> 100 µM	> 100 µM	> 100 µM
COc1cc2c(c(OC)c1OC)C(=O)/C(=C/c1ccc(OCc3ccccc3)c(OCc3ccccc3)c1)CO2	43 µM	32 µM	> 100 µM	72 µM
C=CCOc1ccc(C[C@H](NC(=O)OC(C)(C)C)C(=O)Oc2cc(CC3COc4cc(OC)c(OC)c(OC)c4C3=O)ccc2OC)cc1 (some centres not stated)	0.091 µM	52 µM	> 100 µM	0.16 µM
COc1ccc(/C=C2\COc3cc(OC)c(OC)c(OC)c3C2=O)cc1F	7.6 µM	9.8 µM	7 µM	2.8 µM
COc1ccc(CC2COc3cc(OC)c(OC)c(OC)c3C2=O)cc1OC(=O)[C@H](Cc1ccc(OCc2ccccc2)cc1)NC(=O)OC(C)(C)C (some centres not stated)	> 100 µM	> 100 µM	> 100 µM	0.51 µM

Compound	GI50 at 48 h [1]	GI50 (Y79)	GI50 [2]	GI50 [3]
COc1ccc(CC2COc3cc(OC)c(OC)c(OC)c3C2=O)cc1OC(=O)[C@H](Cc1ccccc1)NC(=O)OCc1ccccc1 (some centres not stated)	> 100 µM	> 100 µM	> 100 µM	0.14 µM
COc1ccc(CC2COc3cc(O)c(OC)c(OC)c3C2=O)cc1O (configuration not stated)	> 100 µM	> 100 µM	> 100 µM	> 100 µM
CC[C@H](C)[C@H](NC(=O)OC(C)(C)C)C(=O)Oc1cc(CC2COc3cc(OC)c(OC)c(OC)c3C2=O)ccc1OC (some centres not stated)	> 100 µM	24 µM	> 100 µM	3.1 µM
COc1ccc(CC2COc3cc(OC)c(OC)c(OC)c3C2=O)cc1OC(=O)c1ccccc1 (configuration not stated)	> 100 µM	> 100 µM	> 100 µM	0.65 µM
COc1ccc(CC2COc3cc(OC)c(OC)c(OC)c3C2=O)cc1OC(=O)[C@H](Cc1ccccc1)NS(=O)(=O)c1ccc(C)cc1 (some centres not stated)	22 µM	> 100 µM	> 100 µM	1.5 µM
COc1ccc(/C=C2\COc3cc(OC)c(OC)c(OC)c3C2=O)cc1OCc1ccccc1	16 µM	33 µM	3.5 µM	4.3 µM
CCNC(=O)N[C@@H](Cc1ccccc1)C(=O)Oc1cc(CC2COc3cc(OC)c(OC)c(OC)c3C2=O)ccc1OC (some centres not stated)	34 µM	48 µM	98 µM	1 µM
COc1ccc(CC2COc3cc(OC)c(OC)c(OC)c3C2=O)cc1OC(=O)CCc1ccccc1 (configuration not stated)	38 µM	> 100 µM	> 100 µM	0.22 µM
COc1ccc(CC2COc3cc(OC)c(OC)c(OC)c3C2=O)cc1OCc1ccccc1 (configuration not stated)	> 100 µM	20 µM	61 µM	22 µM
COC(=O)c1cc(CC2COc3cc(OC)c(OC)c(OC)c3C2=O)ccc1OC (configuration not stated)	17 µM	40 µM	> 100 µM	18 µM
COc1cc(/C=C2\COc3cc(OC)c(OC)c(OC)c3C2=O)ccc1O	6.2 µM	5.2 µM	26 µM	3.3 µM
COc1ccc(/C=C2\COc3cc(OC)c(OC)c(OC)c3C2=O)cc1O	5.6 µM	44 µM	0.22 µM	46 µM
COc1ccc(CC2COc3cc(OC)c(OC)c(OC)c3C2=O)cc1O (configuration not stated)	12 µM	> 100 µM	> 100 µM	2 µM
CCN(CC)C(=O)Oc1cc(CC2COc3cc(OC)c(OC)c(OC)c3C2=O)ccc1OC (configuration not stated)	> 100 µM	24 µM	> 100 µM	49 µM
COc1ccc(CC2COc3cc(OC)c(OC)c(O)c3C2=O)cc1O (configuration not stated)	44 µM	> 100 µM	> 100 µM	> 100 µM
COC(=O)c1cc(/C=C2\COc3cc(OC)c(OC)c(OC)c3C2=O)ccc1OC	3.2 µM	6.1 µM	> 100 µM	5.6 µM
COc1ccc(CC2COc3cc(OC)c(OC)c(OC)c3C2=O)cc1OC(=O)/C=C/c1ccccc1 (configuration not stated)	> 100 µM	> 100 µM	> 100 µM	0.17 µM
COc1ccc(CC2COc3cc(OC)c(OC)c(OC)c3C2=O)cc1OC(=O)[C@H](CC(C)C)NC(=O)OC(C)(C)C (some centres not stated)	> 100 µM	> 100 µM	> 100 µM	0.13 µM
C=CCOc1cc(/C=C2\COc3cc(OC)c(OC)c(OC)c3C2=O)ccc1OC	12 µM	2.8 µM	1.1 µM	3.9 µM
